# According to ChEMBL document CHEMBL3526154, “Metabolism, pharmacokinetics, tissue distribution, and stability studies of the prodrug analog of an anti-hepatitis B virus dinucleoside phosphorothioate” (Drug Metab Dispos, 2012):
# Tests used:
# Rattus norvegicus [1] = assay: Drug recovery in male Sprague-Dawley rat at 10 mg/kg, po administered as single dose measured after 24 hrs by liquid scintillation counting analysis; format: ADME, organism-based; design: dose 10 mg/kg, route oral; conditions: in vivo
# Method in brief: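 Rats got a single i.v. bolus or oral gavage dose of [³⁵S]-prodrug at 5 ml/kg over a 24 h study. Radioactivity in blood, tissues, carcass, urine and feces measured by liquid scintillation counting. Total recovery given as % of administered dose at 24 h.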
# [2] = Drug excretion in male Sprague-Dawley rat urine at 10 mg/kg, iv administered as bolus dose measured at 0 to 1 hr post-dose by liquid scintillation counting analysis; format: ADME, organism-based; design: dose 10 mg/kg, route intravenous; conditions: in vivo
# Method in brief: (§1)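 Single [³⁵S]-prodrug dose to rats, i.v. tail-vein bolus (PEG 400/saline vehicle) or oral gavage (citric acid buffer pH 2.5), 5 ml/kg. Urine and feces collected ~1, 4 and 24 h postdose. Radioactivity counted by liquid scintillation and expressed as % of administered dose. Mean and S.D. from nine rats per sex.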
# [3] = Drug excretion in male Sprague-Dawley rat urine at 10 mg/kg, iv administered as bolus dose measured at 1 to 4 hrs post-dose by liquid scintillation counting analysis; format: ADME, organism-based; design: dose 10 mg/kg, route intravenous; conditions: in vivo; method in brief: as §1
# [4] = Drug excretion in male Sprague-Dawley rat urine at 10 mg/kg, iv administered as bolus dose measured at 4 to 24 hrs post-dose by liquid scintillation counting analysis; format: ADME, organism-based; design: dose 10 mg/kg, route intravenous; conditions: in vivo; method in brief: as §1
# [5] = Drug excretion in male Sprague-Dawley rat urine at 10 mg/kg, po administered as single dose measured at 4 to 24 hrs post-dose by liquid scintillation counting analysis; format: ADME, organism-based; design: dose 10 mg/kg, route oral; conditions: in vivo; method in brief: as §1
# [6] = Drug excretion in male Sprague-Dawley rat urine at 10 mg/kg, po administered as single dose measured at 0 to 24 hrs post-dose by liquid scintillation counting analysis; format: ADME, organism-based; design: dose 10 mg/kg, route oral; conditions: in vivo; method in brief: as §1
# [7] = Drug excretion in female Sprague-Dawley rat urine at 10 mg/kg, po administered as single dose measured at 0 to 1 hr post-dose by liquid scintillation counting analysis; format: ADME, organism-based; design: dose 10 mg/kg, route oral; conditions: in vivo; method in brief: as §1
# [8] = Drug excretion in female Sprague-Dawley rat urine at 10 mg/kg, po administered as single dose measured at 1 to 4 hrs post-dose by liquid scintillation counting analysis; format: ADME, organism-based; design: dose 10 mg/kg, route oral; conditions: in vivo; method in brief: as §1
# [9] = Drug excretion in female Sprague-Dawley rat urine at 10 mg/kg, po administered as single dose measured at 0 to 24 hrs post-dose by liquid scintillation counting analysis; format: ADME, organism-based; design: dose 10 mg/kg, route oral; conditions: in vivo; method in brief: as §1
# [10] = Drug excretion in male Sprague-Dawley rat feces at 10 mg/kg, iv administered as bolus dose measured at 1 to 4 hrs post-dose by liquid scintillation counting analysis; format: ADME, organism-based; design: dose 10 mg/kg, route intravenous; conditions: in vivo; method in brief: as §1
# [11] = Drug excretion in male Sprague-Dawley rat feces at 10 mg/kg, iv administered as bolus dose measured at 4 to 24 hrs post-dose by liquid scintillation counting analysis; format: ADME, organism-based; design: dose 10 mg/kg, route intravenous; conditions: in vivo; method in brief: as §1
# Rattus norvegicus [12] = assay: Terminal half life in female Sprague-Dawley rat at 10 mg/kg, iv administered as bolus dose by liquid scintillation counting analysis; format: ADME, organism-based; design: dose 10 mg/kg, route intravenous; conditions: in vivo
# Method in brief: (§2)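 Radioactivity in plasma from rats given a single [35S]-labelled dose, iv (tail vein, 25% PEG 400/75% saline) or oral gavage (0.05 M citric acid, pH 2.5), sampled at 1, 4 and 24 h, measured by liquid scintillation as µg-Eq/ml. Elimination t1/2 and Tmax were derived by noncompartmental analysis with sparse sampling, from nine male and nine female rats.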
# Rattus norvegicus [13] = assay: Cmax in male Sprague-Dawley rat at 10 mg/kg, iv administered as bolus dose by liquid scintillation counting analysis; format: ADME, organism-based; design: dose 10 mg/kg, route intravenous; conditions: in vivo
# Method in brief: (§3)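 Single dose of [³⁵S]-labelled prodrug to rats, i.v. tail-vein bolus in 25% PEG 400/75% saline or oral gavage in 0.05 M citric acid buffer pH 2.5, 5 ml/kg. Retro-orbital blood into EDTA at 1, 4 or 24 h; plasma by centrifugation. Radioactivity by liquid scintillation counting as µg-Eq/ml. Noncompartmental sparse-sampling analysis gives Cmax and AUC; nine rats per sex.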
# Rattus norvegicus [14] = assay: AUC in male Sprague-Dawley rat at 10 mg/kg, iv administered as bolus dose by liquid scintillation counting analysis; format: ADME, organism-based, Plasma; design: dose 10 mg/kg, route intravenous; conditions: in vivo; method in brief: as §3
# [15] = Drug excretion in female Sprague-Dawley rat feces at 10 mg/kg, iv administered as bolus dose measured at 4 to 24 hrs post-dose by liquid scintillation counting analysis; format: ADME, organism-based; design: dose 10 mg/kg, route intravenous; conditions: in vivo; method in brief: as §1
# [16] = Drug excretion in male Sprague-Dawley rat feces at 10 mg/kg, po administered as single dose measured at 1 to 4 hrs post-dose by liquid scintillation counting analysis; format: ADME, organism-based; design: dose 10 mg/kg, route oral; conditions: in vivo; method in brief: as §1
# [17] = Drug excretion in male Sprague-Dawley rat feces at 10 mg/kg, po administered as single dose measured at 0 to 24 hrs post-dose by liquid scintillation counting analysis; format: ADME, organism-based; design: dose 10 mg/kg, route oral; conditions: in vivo; method in brief: as §1
# [18] = Drug excretion in female Sprague-Dawley rat feces at 10 mg/kg, po administered as single dose measured at 0 to 1 hr post-dose by liquid scintillation counting analysis; format: ADME, organism-based; design: dose 10 mg/kg, route oral; conditions: in vivo; method in brief: as §1
# Rattus norvegicus [19] = assay: Tmax in female Sprague-Dawley rat at 10 mg/kg, po administered as single dose by liquid scintillation counting analysis; format: ADME, organism-based; design: dose 10 mg/kg, route oral; conditions: in vivo; method in brief: as §2
# Liver = assay: Drug uptake in Sprague-Dawley rat liver at 10 mg/kg, po administered as single dose measured at 4 hrs post-dose by liquid scintillation counting analysis; format: ADME, organism-based; design: dose 10 mg/kg, route oral; conditions: in vivo
# Method in brief: (§4)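 [35S]-labelled prodrug given once to rats, iv bolus via tail vein (25% PEG 400/75% saline) or oral gavage (0.05 M citric acid buffer, pH 2.5), 5 ml/kg. Rats euthanised at 1, 4 or 24 h. Liver, lung, kidney, heart, brain, spleen, tail and retro-orbital plasma were collected. Samples were homogenised and solubilised, and radioactivity was counted by liquid scintillation. Values are µg-equivalent/ml or g and % of dose.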
# Blood = assay: Drug uptake in Sprague-Dawley rat blood at 10 mg/kg, po administered as single dose measured at 4 hrs post-dose by liquid scintillation counting analysis; format: ADME, organism-based; design: dose 10 mg/kg, route oral; conditions: in vivo
# Method in brief: (§5)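 Single i.v. tail-vein bolus or oral gavage of [³⁵S]-prodrug to rats, 5 ml/kg. Euthanised by i.p. pentobarbital overdose at 1, 4 or 24 h. Retro-orbital blood collected; liver, lung, kidney, heart, brain and spleen frozen. Tissues homogenised, solubilised and counted by liquid scintillation. Radioactivity given as µg-Eq/g and % of dose.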
# Plasma = assay: Drug uptake in Sprague-Dawley rat plasma at 10 mg/kg, po administered as single dose measured at 4 hrs post-dose by liquid scintillation counting analysis; format: ADME, organism-based; design: dose 10 mg/kg, route oral; conditions: in vivo; method in brief: as §4
# Nucleic Acid = assay: Ratio of drug level in liver to plasma in female Sprague-Dawley rat at 10 mg/kg, iv administered as bolus dose measured after 1 hr by liquid scintillation counting analysis; format: ADME, organism-based; design: dose 10 mg/kg, route intravenous; conditions: other tissue
# Method in brief: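 Rats received a single iv bolus of the [35S]-labelled prodrug via tail vein in 25% PEG 400/75% saline, 5 ml/kg. Liver (solubilised homogenate) and plasma (EDTA blood, retro-orbital, just before necropsy) were taken at 1, 4 and 24 h and counted by liquid scintillation. The liver/plasma concentration ratio is the mean at each time point, from nine male and nine female rats.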
# Rattus norvegicus [20] = assay: Terminal half life in male Sprague-Dawley rat at 10 mg/kg, iv administered as bolus dose by liquid scintillation counting analysis; format: ADME, organism-based; design: dose 10 mg/kg, route intravenous; conditions: in vivo; method in brief: as §2
# Brain = assay: Drug uptake in Sprague-Dawley rat brain at 10 mg/kg, po administered as single dose measured at 1 to 24 hrs post-dose by liquid scintillation counting analysis; format: ADME, organism-based; design: dose 10 mg/kg, route oral; conditions: in vivo; method in brief: as §5
# Spleen = assay: Drug uptake in Sprague-Dawley rat spleen at 10 mg/kg, po administered as single dose measured at 1 to 24 hrs post-dose by liquid scintillation counting analysis; format: ADME, organism-based; design: dose 10 mg/kg, route oral; conditions: in vivo; method in brief: as §4
structure (smiles),measurement,setting,value
CO[C@@H]1[C@H](OP(=O)(OC[C@H]2O[C@@H](n3cnc4c(N)ncnc43)C[C@@H]2O)[35S]COC(=O)OC(C)C)[C@@H](CO)O[C@H]1n1ccc(=O)[nH]c1=O (stereo partly specified),Drug recovery,Rattus norvegicus [1],83%
same,Drug excretion,[2],22.83%
same,Drug excretion,[3],11.33%
same,Drug excretion,[4],29.6%
same,Drug excretion,[5],33.73%
same,Drug excretion,[6],34.59%
same,Drug excretion,[7],0.16%
same,Drug excretion,[8],2.04%
same,Drug excretion,[9],36.88%
same,Drug excretion,[10],0.01%
same,Drug excretion,[11],16.9%
same,beta t1/2,Rattus norvegicus [12],9 h
same,Cmax,Rattus norvegicus [13],6.51 ugequiv/ml
same,AUC,Rattus norvegicus [14],53.58 ugequiv.h/ml
same,Drug excretion,[15],9.44%
same,Drug excretion,[16],0.01%
same,Drug excretion,[17],35.71%
same,Drug excretion,[18],0.02%
same,Tmax,Rattus norvegicus [19],4 h
same,Drug uptake,Liver,Active
same,Drug uptake,Blood,Active
same,Drug uptake,Plasma,Active
same,Ratio,Nucleic Acid,3.89
same,beta t1/2,Rattus norvegicus [20],7.8 h
same,Drug uptake,Brain,<= 0.5%
same,Drug uptake,Spleen,<= 0.5%
